Assay [1] relates to Saccharomyces cerevisiae. The assay is described as follows: Inhibition of yeast Hsp70 ATPase assessed as ATP hydrolysis relative to control. The gist of the method: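 Purified yeast Hsp70 (Ssa1p) was pre-bound to ATP and run as a single-turnover assay, so that only the hydrolysis step is measured. Compound (300 µM) or DMSO was added at 0 s, and that time was set to zero. Results from multiple experiments were averaged, kinetics were fitted, and the value is the fold change in hydrolysis versus DMSO.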

The subject of a further assay is HT-29. The assay is described as follows: Antiproliferative activity against human HT29 cells after 96 hrs by MTS assay. The assay is classed as functional. As to conditions: HT-29, 96 h. The gist of the method:
(§1)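 Cells were kept in exponential growth in DMEM with 10% FBS, 1% penicillin and 1% glutamine, seeded at 4,000 per well and grown 48 h, with a time-zero plate counted. They were then exposed for 72 h to DMSO (1 v/v) or a concentration range in quadruplicate. Cell number was read by MTS/N-methylphenazine methylsulfate absorbance at 490 minus 630 nm. GI50 is relative to DMSO over the 72 h or 96 h period, and values above 50 µM are given as >50.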
A general note: Tetrazolium assays rely on reduction of a dye to a coloured formazan, in cell work by metabolically active cells.

Assay [2] relates to Saccharomyces cerevisiae. The assay is described as follows: Inhibition of SV40 T antigen-stimulated Hsp70 ATPase in yeast assessed as ATP hydrolysis relative to control. In short, it runs like this: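 Yeast Ssa1p was pre-bound to ATP and run as a single-turnover assay with purified SV40 TAg (0.4 µM). Compound (300 µM) or DMSO was added at 60 s, and that time was set to zero. Runs were averaged over multiple experiments, kinetics were fitted, and the value is the fold change in TAg-stimulated ATP hydrolysis versus DMSO.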

In another assay the test system is SK-BR-3. The assay is described as follows: Antiproliferative activity against human SK-BR3 cells after 96 hrs by MTS assay. The assay is classed as functional. Particulars: SK-BR-3, 96 h. In short, it runs like this: as §1
The subject of a further assay is MCF7. The assay can be described thus: Antiproliferative activity against human MCF7 cells after 96 hrs by MTS assay. The format is functional. As to conditions: MCF7, 96 h. In short, it runs like this:
as §1

A short description of assay [3]: Binding affinity to Hsp70.
Assay [4] can be described thus: Binding affinity to Hsp90.

Some results are limits rather than exact numbers.

Consider `CCCCCCN(C(=O)CCCCCN1C(=O)NC(C2CC2)C(C(=O)OCc2ccccc2)=C1C)C(C(=O)NCCCC)c1ccc(OCC(=O)OC)c(C(=O)OC)c1` (stereo unspecified), for which the Fold change with Saccharomyces cerevisiae [1] was 1.2; in the assay on Saccharomyces cerevisiae [2], -2.6. For the same compound, the GI50 with HT-29 came out at 5.3 µM; in the assay on SK-BR-3, 6.2 µM; with MCF7, 6.3 µM.
Take `CC(C)(C)NC(=O)C(c1ccc(I)cc1)N(CCN1CCOCC1)C(=O)CCCNC(=O)c1ccccc1` (stereo unspecified): the figures for the Fold change in the assay on Saccharomyces cerevisiae [1] and with Saccharomyces cerevisiae [2] were 1.1 and -2, respectively. Moreover, the GI50 with HT-29, with SK-BR-3 and with MCF7 was more than 50 µM each time.
`CCCCCCN(C(=O)CCCCCN1C(=O)NC(c2ccccc2)C(C(=O)OCc2ccccc2)=C1C)C(C(=O)NCCCC)c1ccc(OCC(=O)OC)c(C(=O)OC)c1` (stereo unspecified): the Fold change in the assay on Saccharomyces cerevisiae [1] is 1.1; in the assay with Saccharomyces cerevisiae [2], -1.1. In addition, the GI50 was 4.8 µM in the assay on HT-29, 6.5 µM in the assay with SK-BR-3 and 2.4 µM in the assay on MCF7.
Consider `CC1=C(C(=O)OCc2ccccc2)C(c2ccc(C(C)(C)C)cc2)NC(=O)N1CCCCCC(=O)O` (stereo unspecified), for which the Fold change in the assay on Saccharomyces cerevisiae [1] was 1; in the assay on Saccharomyces cerevisiae [2], -3.5. Besides, the GI50 with SK-BR-3 was more than 50 µM.
For `CCCCCCN(C(=O)CCCCCN1C(=O)NC(c2ccc(-c3ccccc3)cc2)C(C(=O)OCc2ccccc2)=C1C)C(C(=O)NCCCC)c1ccc(O)c(C(=O)OC)c1` (stereo unspecified) the same measures were 19.1, 2.1 and more than 50 µM.
For `CCCCNC(=O)C(c1ccc(OCC(=O)OC)c(C(=O)OC)c1)N(CCOC)C(=O)CCCCCN1C(=O)NC(c2ccc(-c3ccccc3)cc2)C(C(=O)OCc2ccccc2)=C1C` (stereo unspecified), the Fold change was 1.5 with Saccharomyces cerevisiae [1] and -1.8 in the assay with Saccharomyces cerevisiae [2]. Besides, the concentration for 50% growth inhibition (GI50) with HT-29 is 3.1 µM; in the assay with SK-BR-3, 8.8 µM; with MCF7, 7.8 µM.
Consider `CCCCCCN(C(=O)CCCCCN1C(=O)NC(c2cccc([N+](=O)[O-])c2)C(C(=O)OCc2ccccc2)=C1C)C(C(=O)NCCCC)c1ccc(OCC(=O)OC)c(C(=O)OC)c1` (stereo unspecified), for which the Fold change with Saccharomyces cerevisiae [1] is 1.1; in the assay with Saccharomyces cerevisiae [2], -1.5. The compound further showed a 50% growth inhibitory concentration (GI50) in the assay with SK-BR-3 of 6 µM.
For `CCCCCCN(C(=O)CCCCCN1C(=O)NC(c2ccc(-c3ccccc3)cc2)C(C(=O)OCc2ccccc2)=C1C)C(C(=O)NCCCC)c1ccccn1` (stereo unspecified) the same measures were 4.2, 5.5 and more than 50 µM.
For `CC1=C(C(=O)OCc2ccccc2)C(c2ccccc2)NC(=O)N1CCCCCC(=O)O` (stereo unspecified) the same measures were 1.5, -1.1 and more than 50 µM.
Turning to `CC1=C(C(=O)OCc2ccccc2)C(c2ccc(C(F)(F)F)cc2)NC(=O)N1CCCCCC(=O)O` (stereo unspecified), the Fold change with Saccharomyces cerevisiae [1] is 1.2; in the assay with Saccharomyces cerevisiae [2], 1.1. The compound further showed a concentration for 50% growth inhibition (GI50) in the assay on SK-BR-3 of more than 50 µM.
For `CCCCCCN(C(=O)CCCCCN1C(=O)NC(c2ccc(C(C)(C)C)cc2)C(C(=O)OCc2ccccc2)=C1C)C(C(=O)NCCCC)c1ccc(OCC(=O)OC)c(C(=O)OC)c1` (stereo unspecified) the same measures were 1.2, -5.2 and 29 µM.
For `COC(=O)CCCCCN1C(=O)NC(C2CC2)C(C(=O)OCc2ccccc2)=C1C` (stereo unspecified) the same measures were 1.9, 1 and more than 50 µM.
In the case of `CCCCCCN(C(=O)CCCCCN1C(=O)NC(c2ccc(-c3ccccc3)cc2)C(C(=O)OCc2ccccc2)=C1C)C(C)C(=O)NCCCC` (stereo unspecified), the Fold change with Saccharomyces cerevisiae [1] amounted to 1.6; in the assay on Saccharomyces cerevisiae [2], 1. The compound further registered a 50% growth inhibitory concentration (GI50) with SK-BR-3 of more than 50 µM.
For the compound `CC1=C(C(=O)OCc2ccccc2)C(c2ccc(-c3ccccc3)cc2)NC(=O)N1CCCCCC(=O)O` (stereo unspecified), the Fold change with Saccharomyces cerevisiae [1] was 1.1; in the assay on Saccharomyces cerevisiae [2] it was -3.5. In addition, the GI50 in the assay with SK-BR-3 was more than 50 µM.
For `CCCCCCN(C(=O)CCCCCN1C(=O)NC(c2ccc(C(F)(F)F)cc2)C(C(=O)OCc2ccccc2)=C1C)C(C(=O)NCCCC)c1ccc(OCC(=O)OC)c(C(=O)OC)c1` (stereo unspecified) the same measures were 1, -4.8 and more than 50 µM.
For `CCCCCCN(C(=O)CCCCCN1C(=O)NC(C2CCCCC2)C(C(=O)OCc2ccccc2)=C1C)C(C(=O)NCCCC)c1ccc(OCC(=O)OC)c(C(=O)OC)c1` (stereo unspecified) the same measures were 1.2, -2.1 and 6.3 µM.
For `CCCCCCN(C(=O)CCCCCN1C(=O)NC(c2ccc(-c3ccccc3)cc2)C(C(=O)OCc2ccccc2)=C1C)C(C(=O)NCCCC)C1CCCCC1` (stereo unspecified) the same measures were 3.2, 1.1 and more than 50 µM.
On to `COC(=O)CCCCCN1C(=O)NC(c2ccccc2)C(C(=O)OCc2ccccc2)=C1C` (stereo unspecified), for which the Fold change is 2.3 with Saccharomyces cerevisiae [1] and -1.7 with Saccharomyces cerevisiae [2]. The GI50 with SK-BR-3 was more than 50 µM.
For `CCCCNC(=O)C(c1ccc(OCC(=O)OC)c(C(=O)OC)c1)N(CCc1ccccc1)C(=O)CCCCCN1C(=O)NC(c2ccc(-c3ccccc3)cc2)C(C(=O)OCc2ccccc2)=C1C` (stereo unspecified) the same measures were 12.3, 1.3 and 32 µM.
In the case of `CCCCCCN(C(=O)CCCCCN1C(=O)NC(c2ccc(-c3ccccc3)cc2)C(C(=O)OCc2ccccc2)=C1C)C(C(=O)NCCCC)c1ccc(OCC(=O)OC)c(C(=O)OC)c1` (stereo unspecified), the figures for the Fold change in the assay with Saccharomyces cerevisiae [1] and in the assay on Saccharomyces cerevisiae [2] were 1.7 and -2, respectively. The values for the GI50 in the assay on HT-29, with SK-BR-3 and in the assay with MCF7 were more than 50 µM, 27 µM and 14.7 µM, respectively. Further, the EC50 in the assay on SK-BR-3 (read-out: ED50 (the source's name)) came to 8 µM.
Consider `COC(=O)CCCCCN1C(=O)NC(c2ccc(-c3ccccc3)cc2)C(C(=O)OCc2ccccc2)=C1C` (stereo unspecified), for which the Fold change in the assay with Saccharomyces cerevisiae [1] is 2.6; in the assay with Saccharomyces cerevisiae [2] it was -1.2. Also, the concentration for 50% growth inhibition (GI50) with SK-BR-3 is more than 50 µM.
As to `N=C(N)NCCCCCCC(=O)NC(O)C(=O)NCCCCNCCCN` (stereo unspecified) [GUSPERIMUS], the Kd in assay [3] and in assay [4] was 4 µM in each case.
With `CCCCNC(=O)C(c1ccc(OCC(=O)OC)c(C(=O)OC)c1)N(CCc1c[nH]c2ccccc12)C(=O)CCCCCN1C(=O)NC(c2ccc(-c3ccccc3)cc2)C(C(=O)OCc2ccccc2)=C1C` (stereo unspecified), the Fold change is 10.3 in the assay with Saccharomyces cerevisiae [1] and -1.3 in the assay with Saccharomyces cerevisiae [2]. In the assay on SK-BR-3, this compound gave a 50% growth inhibitory concentration (GI50) of more than 50 µM.
For `CC1=C(C(=O)OCc2ccccc2)C(c2ccccc2-c2ccccc2)NC(=O)N1CCCCCC(=O)O` (stereo unspecified) the same measures were 1, -5 and more than 50 µM.
For `CCCCCCN(C(=O)CCCCCN1C(=O)NC(c2ccc(Cl)cc2)C(C(=O)OCc2ccccc2)=C1C)C(C(=O)NCCCC)c1ccc(OCC(=O)OC)c(C(=O)OC)c1` (stereo unspecified) the same measures were 1.3, -5.1 and 16 µM.
For `CC1=C(C(=O)OCc2ccccc2)C(C2CCCCC2)NC(=O)N1CCCCCC(=O)O` (stereo unspecified) the same measures were 1, 1.5 and more than 50 µM.
In the case of `CCCCCCN(C(=O)CCCCCN1C(=O)NC(c2ccc([N+](=O)[O-])cc2)C(C(=O)OCc2ccccc2)=C1C)C(C(=O)NCCCC)c1ccc(OCC(=O)OC)c(C(=O)OC)c1` (stereo unspecified), the Fold change is 1 in the assay with Saccharomyces cerevisiae [1] and -1.1 in the assay on Saccharomyces cerevisiae [2]. This compound showed a 50% growth inhibitory concentration (GI50) in the assay with SK-BR-3 of 6.9 µM.
For `CCCCNC(=O)C(c1ccc(-c2ccccc2)cc1)N(CCN1CCOCC1)C(=O)CCCCCN1C(=O)NC(c2ccc([N+](=O)[O-])cc2)C(C(=O)OCc2ccccc2)=C1C` (stereo unspecified) the same measures were 2.3, -5 and more than 50 µM.
Regarding `CCCCNC(=O)C(c1ccc(OCC(=O)OC)c(C(=O)OC)c1)N(CCC1=CCCCC1)C(=O)CCCCCN1C(=O)NC(c2ccc(-c3ccccc3)cc2)C(C(=O)OCc2ccccc2)=C1C` (stereo unspecified), the Fold change in the assay on Saccharomyces cerevisiae [1] is 6.1; in the assay on Saccharomyces cerevisiae [2], -1.2. Also, the GI50 with SK-BR-3 was found to be 39 µM.
With `CC1=C(C(=O)OCc2ccccc2)C(c2cccc([N+](=O)[O-])c2)NC(=O)N1CCCCCC(=O)O` (stereo unspecified), the Fold change in the assay with Saccharomyces cerevisiae [1] was -1.1; with Saccharomyces cerevisiae [2], 1.1. Further, the GI50 with SK-BR-3 was more than 50 µM.
With `CCCCCCN(C(=O)CCCCCN1C(=O)NC(c2ccc3ccccc3c2)C(C(=O)OCc2ccccc2)=C1C)C(C(=O)NCCCC)c1ccc(OCC(=O)OC)c(C(=O)OC)c1` (stereo unspecified), the Fold change with Saccharomyces cerevisiae [1] was 1; in the assay on Saccharomyces cerevisiae [2], -1.1. In addition, halving of growth in the assay on SK-BR-3 (GI50) required 10 µM.
As to `CCCCCCN(C(=O)CCCCCN1C(=O)NC(c2ccccc2-c2ccccc2)C(C(=O)OCc2ccccc2)=C1C)C(C(=O)NCCCC)c1ccc(OCC(=O)OC)c(C(=O)OC)c1` (stereo unspecified), the Fold change with Saccharomyces cerevisiae [1] was -1.1; in the assay with Saccharomyces cerevisiae [2], -4. Moreover, the GI50 with SK-BR-3 came out at 17 µM.

As a reminder, the GI50 is the concentration giving 50% growth inhibition. Low readings indicate more potent growth inhibition, high ones less potent growth inhibition. One may read the Kd as the free concentration of one partner at which half of the binding sites on the other are occupied at equilibrium, for simple one-to-one binding. A low value points to tighter binding.

These data come from ChEMBL document CHEMBL1143913, “Pyrimidinone-peptoid hybrid molecules with distinct effects on molecular chaperone function and cell proliferation” (Bioorg Med Chem, 2008).
